Values joined by “and” are separate entries in the source; they are usually repeats but may differ in a detail not shown here. Identical values can stand only once. “Also recorded” adds a separate entry of the source.
What was measured:
[1] = system: HHV-8 (BCBL-1); assay: Antiviral qPCR assay, HHV-8; type: cell-based, human herpes virus 8; conditions: for SI HHV-8 (BCBL-1): CC50/EC50; for EC50: Homo sapiens, BCBL1, 168 h, read-out: EC50 HHV-8 (BCBL-1)
[2] = Metabolic stability in rat hepatocytes; type: in vitro ADME
Method in brief: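 In hepatocyte stability, compound at 1 μM was incubated in duplicate with 0.5 × 10^6 cells/mL at 37 °C. Samples were taken over 2 h and quenched and precipitated with ice-cold methanol (1:1). The soluble fraction was analysed by LC–MS/MS.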

[3] = PK in mice after a single intravenous dose; type: in vivo; conditions: mouse, plasma, 1 mg/kg
[4] = system: HCMV (AD169); assay: Antiviral CPE assay, HCMV AD169; type: cell-based, human cytomegalovirus; conditions: CC50/EC50
[5] = system: BK virus (Gardner); assay: Antiviral qPCR assay, BK virus; type: cell-based; conditions: CC50/EC50
[6] = system: human foreskin fibroblast (HFF) cells; assay: Intracellular conversion to CDV-PP, HFF model; type: cell-based; conditions: 30 nM, 72 h
Method in brief: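 Primary HFF cells (passage ≤10) were seeded at 6 × 10^6 per T-75 flask for 24 h. They were exposed in triplicate to 30 nM compound or vehicle in DMEM/2% FBS at 37 °C, 5% CO2 for 72 h, after preincubating the dosing solutions 24 h at 37 °C. Half the flasks were counted. The rest were rinsed in chilled saline and lysed in methanol:water 70:30. Prodrug, CDV and CDV-PP were measured by LC–MS/MS (5–2000 nM qualified range). Results are mean ± SD.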

[7] = system: HSV2 (G); assay: microbe, parasite or virus in culture; type: cell-based, herpesvirus 2 (HSV-2)
[8] = system: HSV1 (E-377); assay: microbe, parasite or virus in culture; type: cell-based, herpesvirus 1 (HSV-1)
[9] = system: HHV-6B (Z29); assay: Antiviral qPCR assay, HHV-6B; type: cell-based, human herpes virus-6B; conditions: for SI HHV-6B (Z29): CC50/EC50; for EC50: Homo sapiens, MOLT-3, 168 h, read-out: EC50 HHV-6B (Z29)
[10] = Oral pharmacokinetics and biodistribution in mice; type: in vivo, male CFW mice
[11] = system: JC virus (MAD-4); assay: Antiviral qPCR assay, JC virus; type: cell-based; conditions: for SI JC virus (MAD-4): CC50/EC50; for EC50: JC polyomavirus, COS-7, 168 h, read-out: EC50 JC virus (MAD-4)
[12] = system: MCMV (Smith); assay: Antiviral qPCR assay, MCMV in MEF cells; type: cell-based, murine cytomegalovirus; conditions: CC50/EC50
[13] = cited from earlier work
[14] = system: ADV5 (Adenoid 75); assay: Antiviral CPE assay, ADV5; type: cell-based, adenovirus (AdV-5); conditions: CC50/EC50
[15] = system: EBV (Akata); assay: Antiviral qPCR assay, EBV; type: cell-based, Epstein–Barr virus; conditions: for SI EBV (Akata): CC50/EC50; for EC50: human gammaherpesvirus 4, Akata, 72 h, read-out: EC50 EBV (Akata)
[16] = system: VZV (Ellen); assay: microbe, parasite or virus in culture; type: cell-based, varicella-zoster virus
[17] = system: HSV-1; conditions: read-out: EC50 against HSV-1; published data ref 42; cited from earlier work
[18] = system: vaccinia (Copenhagen); assay: microbe, parasite or virus in culture; type: cell-based
[19] = system: human adenovirus type 6 (AdV 6), strain tonsil 99 (HAdV-C6); assay: Hamster model of AdV; type: in vivo, immunosuppressed male Syrian hamsters; conditions: IP, 37 mg/kg induction then 20 mg/kg three times weekly
Method in brief: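 Male Syrian hamsters were immunosuppressed with IP cyclophosphamide (140 mg/kg induction, then 100 mg/kg). They received IV 3 × 10^10 pfu/kg AdV 6. There were 7 groups (n = 15), including uninfected vehicle and drug-only (1 mg/kg PO QD) controls. Test compound was given at 0.1, 0.3 or 1 mg/kg, and CDV IP (37, then 20 mg/kg thrice weekly) from day −1. Animals were weighed and observed daily. Liver TCID50 (HEK-293) was taken day 5, with serum transaminases. Survival was compared by log-rank and weight by mixed-effect analysis.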

[20] = system: VZV; conditions: read-out: EC50 against VZV; published data ref 42; cited from earlier work
[21] = system: HCMV (GDG^RK17); assay: Antiviral assay, HCMV GDGRK17; type: cell-based, human cytomegalovirus; conditions: CC50/EC50; single replicate
[22] = system: HCMV; conditions: read-out: EC50 against CMV; cited from earlier work
[23] = system: HSV-2; conditions: read-out: EC50 against HSV-2; published data ref 42; cited from earlier work
[24] = equimolar oral doses, BCV vs NPP-669

SMILES: CCCCCCCCCCCCCCCCOCCCOP(=O)(O)CO[C@H](CO)Cn1ccc(N)nc1=O [BCV, brincidofovir]
- SI HHV-8 (BCBL-1) [1]: 690
- EC50 [1]: 1 nM
- half-life at 1 μM [2]: 142 min
- hepatocyte CLint at 1 μM [2]: 9.73 µL/min/1e6 cells
- AUC [3]: 171 ng·h/mL
- Cmax [3]: 491 ng/mL
- Vd [3]: 3.7 L/kg
- clearance [3]: 122 mL/min/kg
- half-life [3]: 24 min
- SI HCMV (AD169) [4]: 540
- SI BK virus (Gardner) [5]: 180
- intracellular pro-drug level [6]: highest levels of intracellular pro-drug
- SI HSV2 (G) ([7]; CC50/EC50): >50
- EC50 ([7]; Human alphaherpesvirus 2, HFF, read-out: EC50 HSV2 (G)): 20 ± 10 nM
- SI HSV1 (E-377) ([8]; CC50/EC50): >33
- EC50 ([8]; Human alphaherpesvirus 1, HFF, read-out: EC50 HSV1 (E-377)): 30 ± 20 nM
- SI HHV-6B (Z29) [9]: 16
- EC50 [9]: 0.03 ± 0.02 µM
- prodrug exposure in liver tissue [10, 24]: significantly higher levels than NPP-669
- prodrug levels in intestinal tissue [10, 24]: retained at substantially higher levels than NPP-669 in the intestinal tissue
- plasma levels over 24 h ([10]; single oral dose, NPP-669 30 mg/kg, BCV equimolar (26 mg/kg)): > 0.003 μM and > 2 ng/mL
- SI JC virus (MAD-4) [11]: >3
- EC50 [11]: 0.35 ± 0.26 µM
- SI MCMV (Smith) [12]: >244
- GI toxicity ([13]; daily doses at 10 mg/kg ref 36): GI toxicity was noted
- NOAEL ([13]; twice weekly, in rats over 13 weeks ref 36): 15 mg/kg
- SI ADV5 (Adenoid 75) [14]: 46
- SI EBV (Akata) [15]: >11
- EC50 [15]: 0.09 ± 0.09 µM
- SI VZV (Ellen) ([16]; CC50/EC50): 114
- EC50 ([16]; Human alphaherpesvirus 3, HFF, read-out: EC50 VZV (Ellen)): 5 ± 5 nM

SMILES: Nc1ccn(C[C@@H](CO)OCP(=O)(O)O)c(=O)n1 [CDV, cidofovir]
- SI HHV-8 (BCBL-1) [1]: >67
- EC50 [1]: 1500 ± 700 nM
- EC50 [17]: 3 to 5 µM
- SI vaccinia (Copenhagen) [18]: >10
- EC50 ([18]; Orthopoxvirus vaccinia, HFF, read-out: EC50 vaccinia (Copenhagen)): 14.6 µM
- toxicity of the dose needed for antiviral efficacy [19]: low-grade toxicity; also recorded: toxic dose
- SI BK virus (Gardner) [5]: >26
- intracellular levels of CDV or CDV-PP ([6]; below the detection limit): ≤ 10 ng/mL
- EC50 [20]: 500 nM
- SI HCMV (GDG^RK17) [21]: >1034
- EC50 [22]: ~1000 nM
- SI HHV-6B (Z29) [9]: 10
- EC50 [9]: 7.09 ± 3.59 µM
- SI JC virus (MAD-4) [11]: >8
- EC50 [11]: 18.4 ± 16 µM
- SI ADV5 (Adenoid 75) [14]: >23
- EC50 [23]: 5 to 6 µM
- SI EBV (Akata) [15]: >10
- EC50 [15]: 10.1 ± 3.44 µM

SMILES: Nc1nc(O)c2ncn(COC(CO)CO)c2n1 [ganciclovir]
- SI HCMV (AD169) [4]: >92
- SI MCMV (Smith) [12]: >19
